Test [1] relates to Tribolium castaneum. Nature of the test: Antifeedant activity against Tribolium castaneum (red flour beetle) assessed as reduction of food consumption after 3 days by flour disk bioassay relative to control. The format is functional, organism-based. In outline: (§1)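 Adult T. castaneum from a lab colony kept in the dark at 28–30 °C, 70%–80% RH, starved 24 h. Treated flour disks (36–39 mg) air-dried overnight, then equilibrated 48 h at 28–30 °C. Twenty unsexed, group-weighed adults per vial for 3 days; uneaten disk weighed against controls. Insect-free treated vials corrected for solvent evaporation. Six replicates; 10–1000 ppm; EC50 by linear regression.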

Test [2] has as its system Tribolium castaneum. Put plainly: Antifeedant activity against Tribolium castaneum (red flour beetle) assessed as reduction of food consumption at 1000 ppm after 3 days by flour disk bioassay relative to control. The format is functional. In outline: as §1
The test system of test [3] is Tribolium castaneum. Nature of the test: Antifeedant activity against Tribolium castaneum (red flour beetle) assessed as reduction of food consumption at 300 ppm after 3 days by flour disk bioassay relative to control. The format is functional. In outline: as §1
Test [4] has as its system Tribolium castaneum. Nature of the test: Antifeedant activity against Tribolium castaneum (red flour beetle) assessed as reduction of food consumption at 100 ppm after 3 days by flour disk bioassay relative to control. The format is functional. Put shortly:
as §1

The test system of test [5] is Tribolium castaneum. Put plainly: Antifeedant activity against Tribolium castaneum (red flour beetle) assessed as reduction of food consumption at 30 ppm after 3 days by flour disk bioassay relative to control. The format is functional. In outline:
as §1

In test [6] the test system is Tribolium castaneum. Put plainly: Antifeedant activity against Tribolium castaneum (red flour beetle) assessed as reduction of food consumption at 10 ppm after 3 days by flour disk bioassay relative to control. The format is functional. In outline: as §1

For the compound `C=C[C@@]1(C)CC[C@@]2(C)[C@@H](CC[C@](C)(C(C)=O)[C@@H]2CC(=O)O)C1` [TAGALSIN H], the EC50 in test [1] amounted to 285.4 ppm. Besides, the “level, % of control” value in test [2] amounted to 35.41%; in test [3], 49.12%; in test [4] it was 63.26%; in test [5] it was 73.72%; in test [6] it was 92.86%.

On to `C=C[C@@]1(C)CC[C@@]2(C)[C@@H](CC[C@@]3(C)[C@@H]2C=C(O)C(=O)[C@]32CO2)C1` [TAGALSIN B], for which the EC50 in test [1] is given as 277.6 ppm. For the same compound, the “level, % of control” value in test [2] was 38.85%; in test [3], 47.65%; in test [4], 65.32%; in test [5], 84.17%; in test [6], 95.23%.

For the compound `CC(=O)O[C@@H]1C[C@H](O)[C@@]23CO[C@@H](O)[C@]1(C)[C@@H]2C[C@@H](O)[C@]1(C)[C@@H]3C(=O)[C@H](OC(C)=O)[C@@]2(C)[C@H](c3ccoc3)C[C@H]3O[C@]321` [TOOSENDANIN], in test [1], the EC50 is 66 ppm.

In the case of `C=C[C@@]1(C)CC[C@@]2(C)[C@@H](CC[C@@]3(C)[C@@H]2C=C(O)C(=O)[C@@]32CO2)C1` [TAGALSIN A], the EC50 in test [1] was determined as 375.3 ppm. The “level, % of control” value is 40.05% in test [2]; 53.15% in test [3]; 73.43% in test [4]; 88.28% in test [5]; 97.56% in test [6].

Values taken from ChEMBL document CHEMBL3046104, “Antifeedant diterpenoids against Tribolium castaneum from the stems and twigs of Ceriops tagal (Rhizophoraceae)” (Molecules, 2011).
